Laboratory results published in ChEMBL document CHEMBL5154717, “Identification of thiophene-benzenesulfonamide derivatives for the treatment of multidrug-resistant tuberculosis” (Eur J Med Chem, 2022).
Values after ≈ are worked out from the molar mass of the structure shown.

Assays:
[1] = system: Mycobacterium tuberculosis; assay: Antimycobacterial activity against Mycobacterium tuberculosis H37Rv measured by MABA assay; type: functional
Method in brief: (§1)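 Microplate Alamar Blue assay against replicating M. tuberculosis H37Rv or clinical isolates. MIC is the lowest concentration giving ≥90% reduction in fluorescence relative to the mean of replicate bacterium-only controls.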

[2] = system: Mycobacterium tuberculosis; assay: Antimycobacterial activity against Mycobacterium tuberculosis 13946 clinical isolate measured by MABA assay; type: functional; method in brief: as §1
[3] = system: Mycobacterium tuberculosis; assay: Antimycobacterial activity against Mycobacterium tuberculosis 14862 clinical isolate measured by MABA assay; type: functional; method in brief: as §1
[4] = system: Mycobacterium tuberculosis; assay: Antimycobacterial activity against Mycobacterium tuberculosis H37Rv infected in BALB/c mouse assessed as reduction in log10 CFU in lungs at 25 mg/kg, po administered 5 times a week from day 10 to 30; type: functional
Method in brief: (§2)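 Female SPF BALB/c mice, 18–20 g, 6 per group, aerosol-infected with M. tuberculosis H37Rv to deposit 50–100 bacilli per lung. Oral gavage in 0.5% CMC at 25 or 100 mg/kg, 5 days/week from day 10 to day 30; controls get vehicle. Lungs harvested the next day and plated on 7H11 for 3 weeks at 37 °C. Mean log10 CFU compared by Student's t test.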

[5] = Toxicity in BALB/c mouse infected with Mycobacterium tuberculosis H37Rv assessed as body weight at 25 mg/kg, po administered 5 times a week from day 10 to 30; type: organism-based; details: in vivo; method in brief: as §2
[6] = Cytotoxicity against African green monkey Vero cells measured by MTT assay; type: toxicity, cell-based; details: African green monkey (Chlorocebus sabaeus)
Method in brief: (§3)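 Vero, HepG2 and mouse J774A.1 cells grown in RPMI 1640 with 10% FBS. MTT read-out in 96-well format.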

[7] = Cytotoxicity against human HepG2 cells measured by MTT assay; type: toxicity, cell-based; method in brief: as §3
[8] = target: Voltage-gated inwardly rectifying potassium channel KCNH2 (Homo sapiens, UniProt Q12809); assay: Inhibition of hERG; type: toxicity
Chain of Voltage-gated inwardly rectifying potassium channel KCNH2 (Q12809 whole entry): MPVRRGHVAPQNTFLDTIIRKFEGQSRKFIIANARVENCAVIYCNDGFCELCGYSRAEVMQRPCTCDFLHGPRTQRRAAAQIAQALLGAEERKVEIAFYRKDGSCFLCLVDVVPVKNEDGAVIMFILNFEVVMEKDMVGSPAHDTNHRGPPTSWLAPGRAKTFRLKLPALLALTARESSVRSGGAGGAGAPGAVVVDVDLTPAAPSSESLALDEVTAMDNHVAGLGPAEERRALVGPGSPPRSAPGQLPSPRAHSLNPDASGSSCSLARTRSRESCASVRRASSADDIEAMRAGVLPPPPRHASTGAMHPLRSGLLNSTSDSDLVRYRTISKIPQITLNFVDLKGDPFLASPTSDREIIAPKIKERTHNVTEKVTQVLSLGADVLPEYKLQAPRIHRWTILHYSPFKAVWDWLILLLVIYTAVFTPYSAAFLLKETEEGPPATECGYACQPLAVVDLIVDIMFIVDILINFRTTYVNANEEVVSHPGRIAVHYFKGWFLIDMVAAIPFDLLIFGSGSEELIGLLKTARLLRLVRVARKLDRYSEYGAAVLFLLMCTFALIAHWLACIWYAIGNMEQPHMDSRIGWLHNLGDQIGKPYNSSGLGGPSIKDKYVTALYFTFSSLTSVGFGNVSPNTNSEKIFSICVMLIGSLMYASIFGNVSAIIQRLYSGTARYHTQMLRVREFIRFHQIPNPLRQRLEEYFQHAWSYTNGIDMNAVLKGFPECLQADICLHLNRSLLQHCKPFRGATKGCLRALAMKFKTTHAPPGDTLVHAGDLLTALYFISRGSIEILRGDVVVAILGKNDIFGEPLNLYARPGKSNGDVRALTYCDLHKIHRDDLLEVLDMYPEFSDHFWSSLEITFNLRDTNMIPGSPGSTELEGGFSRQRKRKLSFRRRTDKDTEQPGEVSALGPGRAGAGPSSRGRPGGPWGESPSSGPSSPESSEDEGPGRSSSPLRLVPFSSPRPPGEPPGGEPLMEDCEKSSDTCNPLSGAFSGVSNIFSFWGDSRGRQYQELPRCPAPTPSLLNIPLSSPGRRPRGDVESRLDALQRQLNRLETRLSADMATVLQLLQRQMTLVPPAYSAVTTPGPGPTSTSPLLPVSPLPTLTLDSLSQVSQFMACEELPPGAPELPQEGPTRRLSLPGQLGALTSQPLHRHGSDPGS
Method in brief: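 Electrophysiological recording of hERG current at 30, 10, 3.0, 1.0 and 0.3 µM, run in duplicate for IC50.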

[9] = Selectivity index, Ratio of IC50 for Vero cells over MIC for Mycobacterium tuberculosis H37Rv; type: toxicity; details: monkey
[10] = Metabolic stability in mouse hepatocytes assessed as compound remaining at 1 uM measured by LC-MS/MS analysis; type: ADME, cell-based, Hepatocyte; details: read-out: Stability
Method in brief: (§4)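 Compound at 1 µM with hepatocytes at 1 million cells/mL final; human hepatocytes are mixed donor, mouse are male. Incubated at 37 °C in CO2 at ~100 rpm. Sampled at 0, 15, 30, 60, 90 and 120 min, quenched in ice-cold ACN/MeOH with internal standard. Parent remaining measured by LC-MS/MS.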

[11] = Metabolic stability in mouse hepatocytes assessed as half-life at 1 uM measured by LC-MS/MS analysis; type: ADME, cell-based, Hepatocyte; method in brief: as §4
[12] = Metabolic stability in human hepatocytes assessed as compound remaining at 1 uM measured by LC-MS/MS analysis; type: ADME, cell-based, Hepatocyte; details: read-out: Stability; method in brief: as §4
[13] = Metabolic stability in human hepatocytes assessed as half-life at 1 uM measured by LC-MS/MS analysis; type: ADME, cell-based, Hepatocyte; method in brief: as §4
[14] = Cytotoxicity against mouse J774.A1 cells measured by MTT assay; type: toxicity, cell-based; method in brief: as §3
J774.A1 [15] = assay: Antimycobacterial activity against Mycobacterium tuberculosis H37Rv infected in mouse J774.A1 cells assessed as change in log10 CFU at 10 ug/ml; type: functional; details: dose 10 µg/ml
Method in brief: (§5)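 Mouse J774A.1 macrophages infected with M. tuberculosis H37Rv, test compound at final 10 or 5 µg/mL. Read-out is intracellular log10 CFU; Δlog10 CFU = untreated minus treated. Triplicates in at least three separate experiments.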

J774.A1 [16] = assay: Antimycobacterial activity against Mycobacterium tuberculosis H37Rv infected in mouse J774.A1 cells assessed as change in log10 CFU at 5 ug/ml; type: functional; details: dose 5 µg/ml; method in brief: as §5
[17] = system: Mycobacterium tuberculosis; assay: Antimycobacterial activity against Mycobacterium tuberculosis H37Rv infected in BALB/c mouse assessed as reduction in log10 CFU in lungs at 100 mg/kg, po administered 5 times a week from day 10 to 30; type: functional; method in brief: as §2
[18] = Toxicity in BALB/c mouse infected with Mycobacterium tuberculosis H37Rv assessed as body weight at 100 mg/kg, po administered 5 times a week from day 10 to 30; type: organism-based; details: in vivo; method in brief: as §2

Row | SMILES | MIC [1] | MIC [2] | MIC [3] | Activity [4] | Activity [5] | IC50 [6] | IC50 [7] | IC50 [8] | selectivity ratio [9] | remaining at 1 µM [10] | half-life at 1 µM [11] | remaining at 1 µM [12] | half-life at 1 µM [13] | IC50 [14] | Activity (J774.A1 [15]) | Activity (J774.A1 [16]) | Activity [17] | Activity [18]
1 | NNC(=O)c1ccncc1 [ISONIAZID] | 0.019 µg/mL (≈ 0.139 µM) | 2.46 µg/mL (≈ 17.9 µM) | > 10 µg/mL | 1.76 log10CFU | 20.9 g | – | – | – | – | – | – | – | – | – | – | – | – | –
2 | CCOC(=O)NC(=O)c1ccsc1NC(=O)c1ccc(S(=O)(=O)N2CCCC2)cc1 | < 0.016 µg/mL | 0.057 µg/mL (≈ 0.126 µM) | 0.03 µg/mL (≈ 0.0664 µM) | – | – | 58.2 µg/mL (≈ 129 µM) | 62.9 µg/mL (≈ 139 µM) | > 30 µM | > 3640 | 49.7% | 29.7 min | 42% | 24 min | > 64 µg/mL | 1.29 deltalog10CFU | 1.19 deltalog10CFU | 4.81 log10CFU | 20.94 g
